Test system: HEK-293T
Experiment: Multiplex assay against HEK293T;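 for Population Tubulin-Different-Phenotype (%): share of the cells with healthy nuclei that show this phenotype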
Type: toxicity, cell-based
Settings: human
Outline: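 Imaging took place on a CQ1 microscope at 37°C and 5% CO2 once compound had been added to live cells stained at seeding with Hoechst33342, BioTracker Green Microtubule Cytoskeleton Dye, MitoTracker Red and Annexin V Alexa Fluor 680. CellPathfinder machine-learning gating classed cells as Hoechst high-intensity objects or normal cells, classed normal cells as having healthy, pyknosed or fragmented nuclei, and classed pyknosed cells as mitotic or apoptotic. Tubulin, mitochondrial-mass and membrane-permeability phenotypes are per cents of the healthy-nucleus cells.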

[1] = 12 h, 1 µM, compound concentration 1 uM, replicate 1
[2] = 12 h, 1 µM, compound concentration 1 uM, replicate 2
[3] = 12 h, 10 µM, compound concentration 10 uM, replicate 1
[4] = 12 h, 10 µM, compound concentration 10 uM, replicate 2
[5] = 24 h, 1 µM, compound concentration 1 uM, replicate 1
[6] = 24 h, 1 µM, compound concentration 1 uM, replicate 2
[7] = 24 h, 10 µM, compound concentration 10 uM, replicate 1
[8] = 24 h, 10 µM, compound concentration 10 uM, replicate 2
[9] = 48 h, 1 µM, compound concentration 1 uM, replicate 1
[10] = 48 h, 1 µM, compound concentration 1 uM, replicate 2
[11] = 48 h, 10 µM, compound concentration 10 uM, replicate 1
[12] = 48 h, 10 µM, compound concentration 10 uM, replicate 2

## CCN1CCN(Cc2ccc(Nc3ncc(F)c(-c4cc(F)c5nc(C)n(C(C)C)c5c4)n3)nc2)CC1.CS(=O)(=O)O
[1]
  Population Apoptotic (%): 60%
  Population Fragmented Nuclei (%): 17%
  Population Healthy Nuclei (%): 19%
  Population Hoechst High Intensity Objects (%): 17%
  Population Membrane Permeable-Phenotype (%): 0%
  Population Mitochondria Different-Phenotype (%): 94%
  Population Mitotic Cells (%): 40%
  Population Normal (%): 82%
  Population Pyknosed Nuclei (%): 63%
  Population Tubulin-Different-Phenotype (%): 92%
  Total Cell Count: 249
[2]
  Population Apoptotic (%): 40%
  Population Fragmented Nuclei (%): 7%
  Population Healthy Nuclei (%): 27%
  Population Hoechst High Intensity Objects (%): 4%
  Population Membrane Permeable-Phenotype (%): 14%
  Population Mitochondria Different-Phenotype (%): 83%
  Population Mitotic Cells (%): 59%
  Population Normal (%): 95%
  Population Pyknosed Nuclei (%): 64%
  Population Tubulin-Different-Phenotype (%): 81%
  Total Cell Count: 181
[3]
  Population Apoptotic (%): 74%
  Population Fragmented Nuclei (%): 14%
  Population Healthy Nuclei (%): 1%
  Population Hoechst High Intensity Objects (%): 25%
  Population Membrane Permeable-Phenotype (%): 0%
  Population Mitochondria Different-Phenotype (%): 33%
  Population Mitotic Cells (%): 25%
  Population Normal (%): 74%
  Population Pyknosed Nuclei (%): 84%
  Population Tubulin-Different-Phenotype (%): 66%
  Total Cell Count: 289
[4]
  Population Apoptotic (%): 62%
  Population Fragmented Nuclei (%): 12%
  Population Healthy Nuclei (%): 25%
  Population Hoechst High Intensity Objects (%): 21%
  Population Membrane Permeable-Phenotype (%): 2%
  Population Mitochondria Different-Phenotype (%): 79%
  Population Mitotic Cells (%): 37%
  Population Normal (%): 79%
  Population Pyknosed Nuclei (%): 62%
  Population Tubulin-Different-Phenotype (%): 97%
  Total Cell Count: 219
[5]
  Population Apoptotic (%): 63%
  Population Fragmented Nuclei (%): 19%
  Population Healthy Nuclei (%): 32%
  Population Hoechst High Intensity Objects (%): 18%
  Population Membrane Permeable-Phenotype (%): 0%
  Population Mitochondria Different-Phenotype (%): 100%
  Population Mitotic Cells (%): 36%
  Population Normal (%): 81%
  Population Pyknosed Nuclei (%): 47%
  Population Tubulin-Different-Phenotype (%): 95%
  Total Cell Count: 253
[6]
  Population Apoptotic (%): 51%
  Population Fragmented Nuclei (%): 5%
  Population Healthy Nuclei (%): 45%
  Population Hoechst High Intensity Objects (%): 5%
  Population Membrane Permeable-Phenotype (%): 2%
  Population Mitochondria Different-Phenotype (%): 88%
  Population Mitotic Cells (%): 48%
  Population Normal (%): 94%
  Population Pyknosed Nuclei (%): 48%
  Population Tubulin-Different-Phenotype (%): 94%
  Total Cell Count: 201
[7]
  Population Apoptotic (%): 72%
  Population Fragmented Nuclei (%): 23%
  Population Healthy Nuclei (%): 0%
  Population Hoechst High Intensity Objects (%): 23%
  Population Membrane Permeable-Phenotype (%): 0%
  Population Mitochondria Different-Phenotype (%): 0%
  Population Mitotic Cells (%): 27%
  Population Normal (%): 76%
  Population Pyknosed Nuclei (%): 76%
  Population Tubulin-Different-Phenotype (%): 0%
  Total Cell Count: 287
[8]
  Population Apoptotic (%): 79%
  Population Fragmented Nuclei (%): 4%
  Population Healthy Nuclei (%): 18%
  Population Hoechst High Intensity Objects (%): 21%
  Population Membrane Permeable-Phenotype (%): 3%
  Population Mitochondria Different-Phenotype (%): 93%
  Population Mitotic Cells (%): 20%
  Population Normal (%): 78%
  Population Tubulin-Different-Phenotype (%): 93%
  Total Cell Count: 213
[9]
  Population Apoptotic (%): 58%
  Population Fragmented Nuclei (%): 29%
  Population Healthy Nuclei (%): 28%
  Population Hoechst High Intensity Objects (%): 17%
  Population Membrane Permeable-Phenotype (%): 0%
  Population Mitochondria Different-Phenotype (%): 81%
  Population Mitotic Cells (%): 41%
  Population Normal (%): 82%
  Population Pyknosed Nuclei (%): 42%
  Population Tubulin-Different-Phenotype (%): 89%
  Total Cell Count: 254
[10]
  Population Apoptotic (%): 62%
  Population Fragmented Nuclei (%): 9%
  Population Healthy Nuclei (%): 65%
  Population Hoechst High Intensity Objects (%): 6%
  Population Membrane Permeable-Phenotype (%): 1%
  Population Mitochondria Different-Phenotype (%): 71%
  Population Mitotic Cells (%): 37%
  Population Normal (%): 93%
  Population Pyknosed Nuclei (%): 24%
  Population Tubulin-Different-Phenotype (%): 93%
  Total Cell Count: 243
[11]
  Population Apoptotic (%): 80%
  Population Fragmented Nuclei (%): 27%
  Population Healthy Nuclei (%): 0%
  Population Hoechst High Intensity Objects (%): 27%
  Population Membrane Permeable-Phenotype (%): 100%
  Population Mitochondria Different-Phenotype (%): 100%
  Population Mitotic Cells (%): 19%
  Population Normal (%): 72%
  Population Pyknosed Nuclei (%): 72%
  Population Tubulin-Different-Phenotype (%): 0%
  Total Cell Count: 291
[12]
  Population Apoptotic (%): 83%
  Population Fragmented Nuclei (%): 10%
  Population Healthy Nuclei (%): 11%
  Population Hoechst High Intensity Objects (%): 28%
  Population Membrane Permeable-Phenotype (%): 11%
  Population Mitochondria Different-Phenotype (%): 94%
  Population Mitotic Cells (%): 16%
  Population Normal (%): 71%
  Population Pyknosed Nuclei (%): 77%
  Population Tubulin-Different-Phenotype (%): 88%
  Total Cell Count: 202

Source: ChEMBL document CHEMBL4689842, “EUbOPEN Chemogenomics Library wave 1” (2021)
